# Screens from PubChem.
# Only some compounds are listed: those with a hit (about 1.9% of all), similar ones and a draw of the others.
# Runt-SMMHC FRET = Runt domain-CBFb-SMMHC interaction inhibition | Cerulean-Runt/Venus-CBFb-SMMHC FRET ratio 530/480, 1 h | Q01196+Q13951 | AID 1434 | 220,000 tested, 0.74% active | inhibition, % at 20 µM;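 active = mean inhibition across duplicate retests at 20 µM reaching about 50%, limit read from the data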;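 note: 0% = DMSO wells and 100% = wells with excess untagged CBFb-SMMHC; inhibitors lower the FRET ratio by blocking Runt binding to CBFb-SMMHC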
# Target sequence (Q01196 whole entry, looked up, the tested form may be a part): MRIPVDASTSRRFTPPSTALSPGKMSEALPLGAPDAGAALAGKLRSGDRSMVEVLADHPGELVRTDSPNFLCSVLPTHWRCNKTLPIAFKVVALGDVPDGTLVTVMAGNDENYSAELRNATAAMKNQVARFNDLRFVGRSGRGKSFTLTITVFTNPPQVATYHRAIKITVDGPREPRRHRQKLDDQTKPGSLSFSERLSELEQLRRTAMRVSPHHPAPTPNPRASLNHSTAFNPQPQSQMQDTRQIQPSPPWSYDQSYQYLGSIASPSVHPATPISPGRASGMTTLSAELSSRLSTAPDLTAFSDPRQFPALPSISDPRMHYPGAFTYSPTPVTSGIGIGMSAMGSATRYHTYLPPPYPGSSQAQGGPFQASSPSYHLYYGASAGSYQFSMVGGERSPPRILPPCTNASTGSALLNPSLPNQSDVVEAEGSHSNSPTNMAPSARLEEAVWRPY
# Target sequence (Q13951 whole entry, looked up, the tested form may be a part): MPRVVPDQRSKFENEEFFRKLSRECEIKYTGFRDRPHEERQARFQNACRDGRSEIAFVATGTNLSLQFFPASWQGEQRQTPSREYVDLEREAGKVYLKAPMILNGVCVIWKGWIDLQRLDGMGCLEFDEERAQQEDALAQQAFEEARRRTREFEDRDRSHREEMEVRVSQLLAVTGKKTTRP
# Hck-Nef inh = human Hck-Nef kinase inhibition. Recombinant Hck-YEEI plus Nef, Z-Lyte FRET kinase assay. inhibition, % at 20 µM. 220,000 tested, 0.68% active. AID 463187;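 active = Hck-Nef kinase inhibition above about 50%, limit read from the data; inactive = inhibition below that limit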;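 note: 0% = DMSO with Hck plus Nef and 100% = Hck alone without Nef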
# RanGTP-Impb inh = inhibitors of RanGTP-importin-beta interaction, primary screen, biochemical, FRET, CFP-Ran, YFP-importin-beta, homogeneous; 300,000 tested, 1.1% active; cell-free CFP-Ran/YFP-importin-beta FRET ratio; AID 2216; inhibition, % (no concentration beside the values);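 active = more than half of the replicate wells show a fall in the fluorescence ratio signal beyond about 16%, limit read from the data, passing the limit was not always enough; inconclusive = exactly half of the replicate wells pass the set limit; inactive = fewer than half of replicates pass the limit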;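 note: 0% = DMSO wells and 100% = Ran loaded with GDP instead of GTP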
# Runt-CBFb FRET = inhibitors of human RUNX1 Runt domain binding to CBFb. Q01196+Q13951. Cerulean-Runt/Venus-CBFb FRET ratio 530/480, 1 h. inhibition, % at 20 µM. 220,000 tested, 0.46% active;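 active = inhibition over about 50% at 20 µM in the single-dose screen, limit read from the data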;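 note: 0% = DMSO wells and 100% = excess unlabeled CBFb competitor control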
#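 Measured by: fluorescence energy transfer, 422 nm excitation, 530/480 nm emission; Assay system: Cerulean-Runt domain; Medium: Tris pH 7.5 buffer with BSA; Measure: loss of energy transfer signal; Controls: 5 µM unlabeled CBFb as full-inhibition high control; Incubation: protein complex preformed 1 h, compound exposure 1 h, room temperature, dark.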
# Tb hexokinase = T. brucei hexokinase 1 inhibition. recombinant TbHK1, G6PDH-coupled NADH A340. inhibition, % at 10 µM. 220,000 tested, 0.11% active;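 active = inhibition of 50% or more in the single-dose primary screen; inactive = inhibition below 50%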
# Active calls of the source: *; u = inconclusive; x = no result given.
SMILES,Runt-SMMHC FRET,Hck-Nef inh,RanGTP-Impb inh,Runt-CBFb FRET,Tb hexokinase
Nc1c(-c2ccccc2)c(CN2CCOCC2)nn1-c1ccc(C(=O)O)cc1,0.8,-2.9,31.9*,-0.6,37.4
COc1cc(C2C(C#N)=C(N)Oc3cc(N)ccc32)cc(OC)c1OC (centres undefined),81.2*,4.5,x,35.1,-4.3
CC(=O)c1ccc(C(=O)Nc2sc3c(c2C(N)=O)CCN(Cc2ccccc2)C3)cc1,x,x,55.3*,x,x
O=C(CCc1ccccc1)NNc1cc(N2CCCCC2)nc(N2CCCCC2)n1,-7.2,0.9,71.1*,-5.3,5.3
CCOC(=O)CSc1nnc(NC(=O)c2ccco2)s1,x,x,1.6,x,x
CCN1CCN(c2nc3c(C)cccn3c(=O)c2/C=C(\C#N)C(=O)NC)CC1,x,x,-58.0,x,x
COC(=O)Cc1c(C)c2ccc(OC(=O)c3ccco3)cc2oc1=O,31.5,102.4*,1.4,16.6,-18.4
Cc1nccn1CCCNC(=O)C1CCC(=O)N(Cc2ccccc2F)C1 (centres undefined),x,x,5.3,x,x
CCCN1CCN(C(=O)c2oc3ccccc3c2NC(=O)COc2ccc(OC)cc2)CC1,x,x,-2.1,x,x
Cc1cc(C=C2C(=O)c3ccccc3C2=O)c(C)n1-c1ccc(C(=O)O)cc1,1.5,35.0,3.9,8.2,-2.6
NS(=O)(=O)c1ccc(N2N=C(c3ccccc3)CC2c2ccccc2)cc1 (centres undefined),29.3,35.1,-1.8,11.4,-21.5
CCc1ccc(C(=O)/C=C2\Sc3ccccc3NC2=O)cc1,5.8,7.2,-0.7,32.5,40.2
COc1ccc(NC(=O)c2nc[nH]c2C(=O)N2CCN(C(=O)OC(C)(C)C)CC2)cc1,0.4,30.2,24.7*,-0.2,-13.5
O=S(=O)(N/N=C\c1ccc2c(c1)OCO2)c1ccc(F)cc1,x,x,2.7,x,x
CCN(CC)C(=O)COc1ccc2c3c(c(=O)oc2c1C)CCCC3,x,x,-4.2,x,x
NC(=O)c1nsc(C(=O)N(CCc2ccccc2)C(C(=O)NC2CCCC2)c2ccco2)c1N (centres undefined),5.7,0.2,88.5*,4.3,-2.8
COc1cccc(-c2c(C(=O)N/N=C(\C)c3ccc(Cl)s3)nnn2-c2nonc2N)c1,x,x,6.5,x,x
CCc1ccc(/C=C2\CN(CC)Cc3c2nc2ccccc2c3C(=O)O)cc1,-215.2,-1.0,-1.5,-33.0,-8.8
CCCn1c(=N)c(C(=O)NCC2CCCO2)cc2c(=O)n3cccc(C)c3nc21 (centres undefined),37.9,191.8*,183.6*,11.5,-7.5
O=[N+]([O-])c1cccc(NC(=S)N2CCOCC2)c1,-1.1,-17.2,68.4*,1.7,5.9
COc1ccc(C2C(C#N)=C(N)Oc3cc(N)ccc32)cc1 (centres undefined),x,x,76.6*,x,x
COC(=O)c1c(NC(=O)c2ccco2)sc2c1CCN(C(C)C)C2,x,x,53.6*,x,x
COCCn1c(=N)c(C(=O)NCc2ccco2)cc2c(=O)n3cc(C)ccc3nc21,x,85.6*,-3.9,x,-5.6
O=C1CC(C(=O)N2CCc3ccccc32)CN1c1ccc(F)cc1 (centres undefined),x,x,3.4,x,x
CC(C(=O)N1CCN(Cc2ccc3c(c2)OCO3)CC1)c1ccc([N+](=O)[O-])cc1 (centres undefined),-1.4,-29.1,-3.6,1.6,-1.7
SMILES,Runt-SMMHC FRET,Hck-Nef inh,RanGTP-Impb inh,Runt-CBFb FRET,Tb hexokinase
CCCn1c(=O)c(C(=O)NCC2CCCO2)c(O)c2ccccc21 (centres undefined),-1.9,0.7,4.0,-2.3,0.2
c1ccc(-n2cnc3cc(NCc4cccs4)ccc32)cc1,2.3,1.7,u,-1.4,2.6
CN1CCc2c(sc(NC(=O)c3cc(Cl)sc3Cl)c2C(N)=O)C1,x,x,147.1*,x,x
COc1ccc(NC2=CC(=O)CC(c3ccc(C)cc3)C2)c(OC)c1 (centres undefined),x,2.3,6.9,x,-6.2
Cc1ccc(C(=O)O)cc1NC(=S)NC(=O)c1ccc(-c2ccc(Cl)cc2)o1,0.5,56.1*,-1.0,-0.1,-63.5
CCOc1ccc(C(C)NC(=O)C2CCC2)cc1 (centres undefined),4.3,0.5,-3.6,-0.9,-0.1
CCc1nn2c(NCCCO)cc(C)nc2c1-c1ccc(F)cc1,x,x,3.0,x,x
CCN1/C(=C/C(=O)c2ccco2)Sc2ccccc21,80.4,95.4*,7.9,41.9,7.3
Cc1nn(-c2ccccc2)c2c1C(c1ccc(F)cc1F)C(C#N)=C(N)O2 (centres undefined),-0.4,0.3,-3.1,-2.1,-5.6
COc1ccc2cc(C(N)=O)c(=Nc3ccc(C)cc3)oc2c1,-0.9,-39.9,5.3,-2.5,-0.8
COC(=O)C1=CNC=C(C(=O)OC)C1c1ccc(C(=O)OC)cc1,70.9*,23.9,5.5,28.5,-1.4
CCOC(=O)N1CCN(C(=O)CSc2ccc(-c3cccnc3)nn2)CC1,-3.7,13.9,0.1,0.2,2.0
CC1CN(CC(=O)N2CCc3[nH]c4ccccc4c3C2)CC(C)O1 (centres undefined),-7.4,-1.9,27.7*,-27.5,3.6
C[N+]1(CC(=O)NNc2c3ccccc3nc3ccccc23)CCOCC1,14.2,18.2,2.4,3.7,-6.9
COCCCNC(=O)c1c(N)n(/N=C/c2cccs2)c2nc3ccccc3nc12,58.5*,13.2,11.2,87.7*,-33.3
COc1ccc(-c2c(NC(=O)c3ccco3)oc3ccccc3c2=O)cc1OC,x,x,4.0,x,x
Cc1ccc(OCCC(=O)OCC(=O)Nc2c(C)nn(-c3ccccc3)c2C)cc1,x,x,7.1,x,x
COc1ccc(C(=O)N/N=C/c2sc3ccccc3c2O)cc1,70.8,4.3,7.9,18.3,-0.2
CC1=CC(=O)N(c2ccn(C)n2)C1=O,-7.5,-3.9,-0.5,4.5,-6.6
CC(=O)NC12CC3CC(C1)CC(C(=O)N1CCN(S(=O)(=O)c4ccc(C(C)C)cc4)CC1)(C3)C2,x,x,1.1,x,x
Cc1cccn2c(=O)c(/C=C(\C#N)C(=O)NCc3ccco3)c(N3CCOCC3)nc12,9.6,20.5,3.4,78.1*,-19.8
COC(=O)Cc1c(C)c2ccc(OC(C)C)cc2oc1=O,2.0,21.7,3.1,0.6,-44.0
CCCn1nc(NC(=O)c2ccco2)c2cc3ccc(C)cc3nc21,47.7,x,56.9*,24.3,x
Cc1ccc(SCC(=O)NC(=O)Nc2ccc3c(c2)OCCO3)cc1C,-7.4,2.3,-1.3,-1.4,13.3
CC(=O)NNc1cc(N2CCOCC2)nc(N2CCOCC2)n1,85.9*,18.7,83.0*,48.9,1.7
CCCn1nc(NC(=O)c2ccccn2)c2cc3cc(C)ccc3nc21,93.5*,12.3,103.2*,48.3,-20.1
Cc1c(NC(=S)N/N=C/c2ccc(N(C)C)cc2)c(=O)n(-c2ccccc2)n1C,62.5*,41.5,7.6,23.6,-46.0
